For data set [1], the system named is heart, liver, spleen, lungs, and kidneys. Put plainly: HE staining of major organs after treatment. Format: in vivo, NOD/SCID mice. The following applies: kidneys after 10 mg/kg every 3 days, five doses.
The subject of a further data set is CHO-hPD-L1 tumors. As to the kind of experiment: Tumor volume and body weight during treatment. Format: in vivo, NOD/SCID mice. Conditions: 10 mg/kg every 3 days, five doses, monitored every 3 days. In a few lines: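 Mice bearing CHO-hPD-L1 tumours were randomised to PBS or the anti-PD-L1 antibody (n = 3 each). Either was given at 10 mg/kg via the tail vein every 3 days, five doses over a 14-day cycle. Tumour volume and body weight were recorded. Endpoint was tumour volume >1500 mm3 or maximum diameter >20 mm.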

As to “Atezolizumab: anti-PD-L1 monoclonal antibody”, in data set [1], the “histopathology of major organs (HE staining)” value is given as “No histopathological abnormalities”. For the same substance, in the data set with CHO-hPD-L1 tumors, the “body weight versus PBS group” value was “no notable differences in body weight”.

The record behind these values is paper PMC11966317 (ACS Omega, 2025).
